XBP1 UPR activ: activators of adaptive XBP1 UPR arm, primary screen, cell-based, CHO-XBP1 luciferase reporter, luminescence, uHTS | 0.33% of 330,000 active | IRE1-XBP1 UPR activation; percent of tunicamycin response, DMSO as zero | activation, % at 20 µM;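 active = versus positive control, 20 µM dose yields 30% or more activation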;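 note: 100% = tunicamycin at 10 µg/mL and 0% = DMSO only wells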
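Assay system: IRE1-XBP1 luciferase reporter CHO line. Input: 1000 cells/well. Buffer or medium: F12 with 10% serum. Doses: 20 µM, 1% DMSO. Times: overnight seeding at 37 °C, 6 h compound treatment at 37 °C. Technique: Steady-Glo luciferase glow luminescence, 10 min after reagent addition.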
UPR CHOP act: activators of apoptotic CHOP UPR arm, primary screen, cell-based, CHO-CHOP luciferase reporter, luminescence, uHTS | UPR activation; percent of tunicamycin response over DMSO baseline | activation, % at 10 µM | 0.34% of 330,000 active | AID 449763, 2010;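 active = at 10 µM dose, activation of 40% or more, normalized to positive control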;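 note: 100% = tunicamycin at 10 µg/mL and 0% = DMSO alone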
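System: CHO CHOP reporter cells. Amount: 500 cells per well. Buffer or medium: F12 medium, 10% FBS. Compound dosing: one dose, 10 µM in 0.5% DMSO. Incubation: 6 h compound exposure at 37 °C after overnight seeding. Technique: Steady-Glo luciferase luminescence. Benchmarks: tunicamycin and DMSO controls.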
Dynein cargo inh: inhibitors of GR-EGFP nuclear translocation, primary screen, dynein cargo transport inhibitor project, imaging, high-content, 3617.4 mouse cells; test concentration mostly 20 µM; stimulated with dexamethasone, 1 µM; active compounds read low; 0.47% of 220,000 active; z-score, hits read low; AID 1381, 2008;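 active = plate z-score of nuclear minus cytoplasmic receptor signal below a set negative limit, without overly bright fluorescence or cell loss, cut at about -3.5 in these data, passing the limit was not always enough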;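 note: z-score of nuclear minus cytoplasmic ring GR-EGFP intensity difference per well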
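Also added – dexamethasone, 1.0 µM final · Buffer or medium – tet-free, stripped-serum medium · Schedule – induction 48 h, compound 1 h, agonist 30 min · Detection – formaldehyde fixation, Hoechst nuclear stain, 10x automated fluorescence imaging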
Mdm2-MdmX inh: inhibitors of human Mdm2-MdmX association, primary screen, cell-based, luminescence, split luciferase, SaOS-2, uHTS. Protein Mdm4 (Homo sapiens) + E3 ubiquitin-protein ligase Mdm2 (Homo sapiens), …. 3% of 330,000 active. SaOS-2 split-luciferase Mdm2/MdmX complementation. AID 485346, 2010. inhibition, % at 8 µM;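 active = inhibition of at least 50% at 8 µM in the primary screen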
Mdm2 ligase inh: MDM2-luciferase reporter signal enhancers, primary screen, MDM2 E3 ligase inhibitor project, cell-based, luminescence, 1536-well. E3 ubiquitin-protein ligase Mdm2 (Homo sapiens), Q00987. cell-based MDM2 ubiquitination luciferase reporter, 2 h; 0 = plate control, 100 = twice control, blank-subtracted. signal enhancement, % at 5 µM. 0.11% of 210,000 active;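 active = signal enhancement of 30% or more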;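 note: luminescence tracks abundance of the self-degrading MDM2-luciferase fusion protein; higher signal means inhibition of MDM2 E3 ligase activity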
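Assay system: stable mammalian line carrying autodegrading MDM2–luciferase fusion reporter; Input: 2000 cells in each well; Compound dosing: single-point 5 µM; Schedule: 2 h compound exposure at 37 °C; Signal: SteadyLite luciferase luminescence after 15 min room-temperature reagent incubation; Evaluation: % luminescence enhancement versus blank-corrected plate control mean; Benchmarks: plate controls and plate blanks.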
Beta2AR agonist: beta2AR agonists driving receptor internalization, primary screen, cell-based, FAP fluorogen, flow cytometry; 0.43% of 340,000 active; Am2.2-beta2AR cells; response, % (no concentration beside the values); AID 504454, 2011;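 active = response above a set limit, near 3 SD of response in nonfluorescent compounds, cut at about 42% in these data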
Target sequence (P07550 whole entry, looked up): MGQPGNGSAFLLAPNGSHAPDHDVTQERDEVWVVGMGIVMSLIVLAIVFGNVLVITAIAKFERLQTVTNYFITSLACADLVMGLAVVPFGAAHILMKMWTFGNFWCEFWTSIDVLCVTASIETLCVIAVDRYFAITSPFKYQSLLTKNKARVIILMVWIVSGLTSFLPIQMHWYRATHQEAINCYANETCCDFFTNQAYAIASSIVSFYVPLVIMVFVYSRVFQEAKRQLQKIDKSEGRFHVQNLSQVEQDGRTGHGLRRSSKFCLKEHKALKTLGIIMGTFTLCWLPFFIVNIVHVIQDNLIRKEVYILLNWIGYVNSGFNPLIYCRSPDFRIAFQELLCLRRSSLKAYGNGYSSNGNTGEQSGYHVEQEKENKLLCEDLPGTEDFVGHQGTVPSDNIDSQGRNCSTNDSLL
Mdm2 MdmX conf: Mdm2-MdmX complex disruptors, retested hits, confirmation, luminescence, single concentration; shares compounds with Mdm2-MdmX inh; Mdm2-MdmX binding, luminescent assay; inhibition, % at 8 µM; 55% of 10,000 active; AID 489028, 2010; in the data active = inhibition above about 40%
Full FLuc ctr: full-length luciferase signal inhibition, confirmation, counter-screen for Mdm2/MdmX interaction inhibitor project, cell-based, single concentration, SaOS-2; shares compounds with Mdm2-MdmX inh; 77% of 6,200 active; AID 504607, 2011; inhibition, % at 8 µM; SaOS-2 full-length luciferase counterscreen, luminescence;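 active = mean inhibition at 8 µM reaching about 37%, which flags the compound as non-specific, limit read from the data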;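 note: p53-null SaOS-2 cells with luciferase driven by a doxycycline-inducible promoter; compound on cells about two nights before reading with doxycycline added after day one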
* = called active by the depositor; i = inactive; / = not tested or not shown; ! = not active in a repeat. Only some compounds are listed: those with a hit (about 3.7% of all), similar ones and a draw of the others.

SMILES	XBP1 UPR activ	UPR CHOP act	Dynein cargo inh	Mdm2-MdmX inh	Mdm2 ligase inh	Beta2AR agonist	Mdm2 MdmX conf	Full FLuc ctr
CCn1cc([N+](=O)[O-])c(C(=O)N2N=C(c3ccc4ccccc4c3)CC2c2cc(Br)ccc2O)n1 (centres undefined)	4	3	1.6	99*	5	2	41*	39*
OC[C@H]1O[C@H](OC[C@H]2OC(O)[C@H](O)[C@@H](O)[C@@H]2O)[C@H](O)[C@@H](O)[C@@H]1O (some centres undefined)	-6	-3	/	16	/	0	/	/
CCOc1ccc(CCNC(=O)C2CC(=O)N(c3ccc4c(c3)OCCO4)C2)cc1OCC (centres undefined)	-3	3	/	21	/	-4	/	/
C=CCNC(=O)c1oc2ccc(S(=O)(=O)N3CCC4(CC3)OCCO4)cc2c1C	-4	1	/	13	/	-2	/	/
COc1ccc(N(CC(=O)Nc2ccccc2OC)S(=O)(=O)c2ccc(NC(C)=O)cc2)cc1	-5	-3	/	53*	/	-4	63*	55*
CC1(c2ccc3ccccc3c2)NC(=O)N(CC(=O)N2CCCC(C(F)(F)F)C2)C1=O (centres undefined)	0	-1	/	-20	/	-6	/	/
CC1CCN(C(=O)N2c3ccccc3Sc3ccccc32)CC1	-4	2	0.31	14	-32	25	/	/
COCCNC(=O)c1cc(-c2ccc(-c3ccccc3)cc2)nc2ccccc12	1	5	/	88*	/	11	84*	46*
Cc1ccc(S(=O)(=O)c2nc(S(C)(=O)=O)sc2N2CCC(C)CC2)cc1	-7	1	/	53*	/	-3	7	/
Cc1ccc(C(=O)c2cnc3cc4c(cc3c2S(=O)(=O)c2ccccc2)OCCO4)cc1	-6	5	-0.8	61*	2	4	42*	52*
O=C(N/N=C/c1ccc(O)cc1)Nc1cccc2nsnc12	16	2	-0.55	71*	2	20	66*	62*
Cc1ccc(CNC(=O)COc2ccc(C(=O)c3ccc(F)cc3)cc2)cc1	1	1	-0.13	51*	-4	-9	54*	64*
Cc1ccc(S(=O)(=O)NCc2ccc(C(=O)NCCCN3CCC(Cc4ccccc4)CC3)cc2)cc1	-6	-1	2.5	75*	-15	1	42*	43*
COc1ccccc1CNC(=S)Nc1ccc2nc(N3CCN(C)CC3)cc(C)c2c1	-1	4	0.35	54*	-8	11	50*	61*
O=C(N/N=C/c1cccnc1)c1cc(-c2ccc(Br)cc2)nc2ccccc12	-2	0	/	52*	/	-14	56*	58*
N=c1n(CC(=O)O)c2ccccc2n1Cc1ccccc1Cl	-1	0	1.1	2	-9	3	/	/
COc1ccc(NC(=O)c2ccc3c(c2)NC(=O)CS3)cc1S(=O)(=O)Nc1ccc(Br)cc1	0	3	-0.67	69*	-14	-5	77*	44*
O=C1NC(CCO)C(=O)NC1CCO (centres undefined)	/	/	/	/	/	1	/	/
Cc1ccc(S(=O)(=O)C(NC(=O)c2ccccc2)=C(Cl)Cl)cc1	3	0	-0.77	65*	/	-1	23	/
O=C(N/N=C/c1ccccc1)C(=O)N/N=C/c1ccccc1	-1	0	/	29	/	5	/	/
O=C(CSc1n[nH]c(=O)n1Cc1ccccc1)Nc1ccc(F)c(F)c1F	0	1	/	15	/	-3	/	/
COC(=O)C(CC(=O)c1ccc(Br)cc1)n1ccnc1 (centres undefined)	-1	3	-3.4	99*	-60	/	15	/
Cc1cccc(/C(N)=N/OC(=O)c2cccc3ccccc23)c1	7	8	/	100*	/	3	78*	108*
Nc1c2ccccc2nc2ccccc12	-2	0	-0.68	71*	-21	4	71*	51*!
COc1cc(C2C(C#N)=C(N)Oc3c2ccc2ccccc32)ccc1OCC(=O)Nc1ccc(C)cc1 (centres undefined)	-3	3	-0.63	37	/	2	/	/
SMILES	XBP1 UPR activ	UPR CHOP act	Dynein cargo inh	Mdm2-MdmX inh	Mdm2 ligase inh	Beta2AR agonist	Mdm2 MdmX conf	Full FLuc ctr
COc1ccc(-n2c(SCC(=O)Nc3ccccc3)nnc2-c2ccc(NS(=O)(=O)c3ccc(C)cc3)cc2)cc1	0	4	0.054	91*	5	10	28	/
CC(=O)NC(c1ccco1)c1cc(F)c2cccnc2c1O (centres undefined)	-1	-2	/	57*	/	6	49*	44*
CC(C)(C)CC(C)(C)NC(=O)/C=C/C(=O)O	-1	0	-0.14	32	-7	3	/	/
COc1ccccc1-c1cn[nH]c1-c1ccc(OCc2ccc(F)cc2)cc1O	0	0	-0.85	30	0	-1	/	/
Nc1nc(Nc2ccccc2)sc1C(=O)c1ccccc1	-3	1	0.078	62*	-13	5	4	/
CC[C@@H](C(=O)[C@@H](C)[C@@H](O)[C@H](C)CCc1ccc(C)c(O)c1C(=O)O)[C@H]1O[C@](CC)([C@H]2CC[C@](O)(CC)[C@H](C)O2)C[C@@H]1C	-3	12	/	100*	/	86*	71*	35
COc1cc(C(=O)Nc2ccc3nc(N4CCN(C)CC4)cc(C)c3c2)cc(OC)c1OC	2	-3	/	53*	/	7	35	/
O=C(c1ccc(S(=O)(=O)c2cccc(Cl)c2)c([N+](=O)[O-])c1)N1CCN(Cc2ccccc2)CC1	-2	2	-0.96	94*	-11	21	85*	58*
O=C(Nc1ccccc1-c1ccccc1)C(=O)Nc1ccccc1-c1ccccc1	1	2	0.44	11	/	/	/	/
CC(C)=CCC12Oc3cc(O)ccc3C1(O)Oc1cc(O)c([C@H]3C=C(C)CC(c4ccc(O)cc4O)[C@H]3C(=O)c3ccc(O)cc3O)c(O)c1C2=O (some centres undefined)	-5	0	/	68*	/	/	2	/
